Experimental data as given in ChEMBL document CHEMBL1128716, “4,5-Dihydro-3-(methanesulfonamidophenyl)-1-phenyl-1H-2,4-benzodiazepines: a novel class III antiarrhythmic agents” (J Med Chem, 1995).
The source made the active and inactive calls.

What was measured:
[1] = organism: Oryctolagus cuniculus; assay: In vitro concentration at which cardiac refractoriness in rabbit is increased by 20 ms; assay type: functional; conditions: Heart
In short: (§1)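 Isolated hearts stimulated at twice threshold (1 mA minimum), equilibrated 45 min. ERP determined by scanning diastole with a single premature stimulus after 15 min at each of five cumulative concentrations. EC20 is the concentration raising ERP by 20 ms, estimated by linear regression of concentration–response data, in nM; n = 3–5 hearts.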

[2] = Displacement of [3H]D-888 from canine cardiac calcium channel; assay type: tissue-based, Canis lupus familiaris, Heart
In short: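 Canine cardiac sarcolemma vesicles (50 μg protein) with 5 nM [3H]D888 in 50 mM Tris-HCl pH 7.4, 0.1% BSA, 90 min at 25 °C, triplicate. Nonspecific binding defined with 31.6 μM (S)-verapamil. Bound ligand collected by filtration on polyethylenimine-treated filters; IC50 in μM.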

[3] = test system: Canis familiaris; assay: Maximum increase in ERP(ms) after oral dose of the compound( 0.3 mg/kg) in mongrel dogs at a basic cycle length of 400 ms.; assay type: functional, Canis lupus familiaris
In short: (§2)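 Conscious instrumented dogs, at least 7 days after surgery, suspended in slings during normal sinus rhythm. After three baseline ERP measurements, 0.3 mg/kg given orally by gastric lavage. ERP taken every 15 min for 3 h with pacing at basic cycle lengths of 500, 400 and 250 ms. Value is the maximum ERP increase over that interval, mean ± SEM.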

[4] = test system: Canis familiaris; assay: Maximum increase in ERP(ms) after oral dose of the compound( 0.3 mg/kg) in mongrel dogs at a basic cycle length of 250 ms.; assay type: functional, Canis lupus familiaris; in short: as §2
[5] = (§3) Displacement of [3H]BTX from sodium channel; parameters: species or system Canis lupus familiaris
In short: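 Canine cardiac sarcolemma vesicles (50 μg protein) incubated with 5 nM [3H]BTX-B, 60 min at 37 °C, triplicate. Nonspecific binding with 0.3 mM veratridine. Filtration read-out; IC50 in μM.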

[6] = test system: Canis familiaris; assay: Maximum increase in ERP(ms) after oral dose of the compound( 0.3 mg/kg) in mongrel dogs at a basic cycle length of 500 ms.; assay type: functional, Canis lupus familiaris; in short: as §2
[7] = organism: Oryctolagus cuniculus; assay: In vitro concentration at which cardiac refractoriness in rabbit (ERP-effective refractory period) is increased by 20 ms; inactive at 1000; assay type: functional; conditions: Heart; in short: as §1
[8] = molecular target: Sodium channel protein type 5 subunit alpha (Homo sapiens, UniProt Q14524); assay: Blockade of Na+ current in frog oocytes expressing human cardiac sodium channel (HH1); assay type: cell-based, Oocyte
In short: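 HH1 transcripts injected into Xenopus laevis oocytes, incubated at room temperature 24–72 h. Two-microelectrode voltage clamp (3 M KCl electrodes), bath NaCl 140, KCl 2, CaCl2 1.8, MgCl2 1, HEPES 5 mM, pH 7.5, 21–23 °C. Holding −100 mV; peak current at the I–V maximum measured before and after test agent; IC50 in μM.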

[9] = test system: Canis familiaris; assay: Maximum increase in ERP(ms) after oral dose of the compound( 0.3 mg/kg) in mongrel dogs at a basic cycle […].; assay type: functional, Canis lupus familiaris; in short: as §2
[10] = test system: Canis familiaris; assay: Prolongation of ERP(effective refractory […]) in mongrel dogs over a 3 hour interval following oral administration (0.3 mg/kg), pacing at a basic cycle length of 400 ms.; assay type: functional, Canis lupus familiaris; in short: as §2
[11] = test system: Canis familiaris; assay: Prolongation of ERP(effective refractory […]) in mongrel dogs over a 3 hour interval following oral administration (0.3 mg/kg), pacing at a basic cycle length of 250 ms.; assay type: functional, Canis lupus familiaris; in short: as §2
[12] = test system: Canis familiaris; assay: The orally dosed values in animals (0.3 mg/kg) represent the maximum increase in ERP observed over a 3 hour interval. Pacing was done at basic cycle lengths of 500 ms.; assay type: functional, Canis lupus familiaris; in short: as §2
[13] = as §3

Chain of Sodium channel protein type 5 subunit alpha (Q14524 whole entry): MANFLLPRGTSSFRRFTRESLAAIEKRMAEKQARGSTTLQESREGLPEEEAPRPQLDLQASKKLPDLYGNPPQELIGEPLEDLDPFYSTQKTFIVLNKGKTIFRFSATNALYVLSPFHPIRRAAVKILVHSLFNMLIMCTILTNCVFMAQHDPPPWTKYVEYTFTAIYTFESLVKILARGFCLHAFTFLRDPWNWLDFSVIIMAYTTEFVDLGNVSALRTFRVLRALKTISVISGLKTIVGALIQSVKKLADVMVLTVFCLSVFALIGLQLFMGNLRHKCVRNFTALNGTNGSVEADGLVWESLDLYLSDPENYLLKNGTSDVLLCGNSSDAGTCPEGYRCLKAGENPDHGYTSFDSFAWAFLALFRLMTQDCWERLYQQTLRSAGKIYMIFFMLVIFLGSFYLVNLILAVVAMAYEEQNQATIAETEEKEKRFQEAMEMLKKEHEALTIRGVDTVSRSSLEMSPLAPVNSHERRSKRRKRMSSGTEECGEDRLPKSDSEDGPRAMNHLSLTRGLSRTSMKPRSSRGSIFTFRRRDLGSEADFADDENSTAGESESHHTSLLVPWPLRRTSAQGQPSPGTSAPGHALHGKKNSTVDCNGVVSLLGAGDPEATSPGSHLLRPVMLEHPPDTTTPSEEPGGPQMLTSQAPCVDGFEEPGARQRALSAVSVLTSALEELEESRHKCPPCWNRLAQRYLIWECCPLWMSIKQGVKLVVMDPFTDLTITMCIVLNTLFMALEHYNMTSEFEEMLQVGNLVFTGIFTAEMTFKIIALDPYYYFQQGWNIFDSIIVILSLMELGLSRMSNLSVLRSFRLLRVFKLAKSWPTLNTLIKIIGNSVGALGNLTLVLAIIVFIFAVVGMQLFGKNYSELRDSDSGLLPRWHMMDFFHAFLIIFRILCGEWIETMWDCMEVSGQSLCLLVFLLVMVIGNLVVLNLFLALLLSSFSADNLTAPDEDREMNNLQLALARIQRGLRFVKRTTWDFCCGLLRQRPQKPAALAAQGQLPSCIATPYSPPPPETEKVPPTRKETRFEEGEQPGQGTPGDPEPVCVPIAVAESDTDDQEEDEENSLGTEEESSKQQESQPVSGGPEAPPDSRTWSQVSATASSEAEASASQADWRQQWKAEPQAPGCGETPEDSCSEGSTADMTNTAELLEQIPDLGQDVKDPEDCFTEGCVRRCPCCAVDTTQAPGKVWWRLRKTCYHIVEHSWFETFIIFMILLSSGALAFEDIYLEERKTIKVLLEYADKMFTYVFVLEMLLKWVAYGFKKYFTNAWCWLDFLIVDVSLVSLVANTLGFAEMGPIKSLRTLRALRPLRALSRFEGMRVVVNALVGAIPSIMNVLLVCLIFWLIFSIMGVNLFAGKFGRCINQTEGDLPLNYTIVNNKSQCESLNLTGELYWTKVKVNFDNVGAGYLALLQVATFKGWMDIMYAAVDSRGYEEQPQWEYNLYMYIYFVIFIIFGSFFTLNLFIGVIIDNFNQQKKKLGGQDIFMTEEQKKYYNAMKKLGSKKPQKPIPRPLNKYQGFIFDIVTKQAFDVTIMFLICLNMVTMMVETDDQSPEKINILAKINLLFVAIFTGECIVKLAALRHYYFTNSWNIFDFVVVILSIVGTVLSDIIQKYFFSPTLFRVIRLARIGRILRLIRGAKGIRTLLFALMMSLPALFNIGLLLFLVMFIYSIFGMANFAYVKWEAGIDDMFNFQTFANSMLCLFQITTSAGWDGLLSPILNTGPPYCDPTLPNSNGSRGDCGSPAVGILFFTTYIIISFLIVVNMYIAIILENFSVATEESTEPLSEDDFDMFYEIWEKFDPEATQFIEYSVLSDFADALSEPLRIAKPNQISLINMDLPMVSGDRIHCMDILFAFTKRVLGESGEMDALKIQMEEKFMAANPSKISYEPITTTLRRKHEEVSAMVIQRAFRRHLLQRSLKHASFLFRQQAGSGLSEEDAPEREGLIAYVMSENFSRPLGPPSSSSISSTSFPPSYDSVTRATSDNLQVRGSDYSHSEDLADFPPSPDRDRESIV

For CCS(=O)(=O)Nc1ccc(CCC2=NC(c3ccccc3)c3ccccc3CN2C)cc1 (centres undefined), the EC20 [1] was 100 nM.

Compound CSc1ccc([C@H]2N=C(OCc3ccc(NS(C)(=O)=O)cc3)N(C)Cc3ccccc32)cc1.Cl has an IC50 [2] of 700 nM, an ERP observations [3] of 33 and an ERP observations [4] of 28. It also gave an IC50 [5] of 1000 nM, an EC20 [1] of 7 nM and an ERP observations [6] of 33.

In the case of CN1Cc2ccccc2C(c2ccccc2)N=C1CCc1ccc(NS(=O)(=O)C(F)(F)F)cc1 (centres undefined), the EC20 [1] is reported as 520 nM.

With CN1Cc2ccccc2C(c2ccc(NS(C)(=O)=O)cc2)N=C1CCc1ccc(NS(C)(=O)=O)cc1 (centres undefined) the EC20 [7] was “inactive”.

CN1Cc2ccccc2C(c2ccccc2)N=C1CCc1ccccc1NS(C)(=O)=O (centres undefined) showed an EC20 [1] of 500 nM.

In the case of CSc1ccc([C@@H]2N=C(OCc3ccc(NS(C)(=O)=O)cc3)N(C)Cc3ccccc32)cc1.Cl, the IC50 [2] is reported as 1100 nM, the ERP observations [4] is reported as 11 and the IC50 [8] is reported as greater than 30000 nM. It also gave an IC50 [5] of 3000 nM, an ERP observations [9] of 20 and an EC20 [1] of 8 nM. It also gave an ERP observations [6] of 28.

Compound CN1Cc2ccccc2C(c2ccccc2)N=C1CCc1ccc(NS(C)(=O)=O)cc1 (centres undefined) has an EC20 [1] of 20 nM.

Work on CN1Cc2ccccc2C(c2ccc(Cl)cc2)N=C1SCc1ccc(NS(C)(=O)=O)cc1 (centres undefined) yielded an EC20 [1] of 5.5 nM.

Compound COc1ccc(C2N=C(OCc3ccc(NS(C)(=O)=O)cc3)N(C)Cc3ccccc32)cc1 (centres undefined) has an EC20 [1] of 4 nM.

In the case of CN(CCOc1ccc(NS(C)(=O)=O)cc1)CCc1ccc(NS(C)(=O)=O)cc1 [DOFETILIDE], the ERP observations [10] is reported as 28, the ERP observations [11] is reported as 21 and the ERP observations [12] is reported as 30. It also gave an EC20 [1] of 2 nM.

CSc1ccc(C2N=C(OCc3ccc(NS(C)(=O)=O)cc3)N(C)Cc3ccccc32)cc1 (centres undefined) gave an EC20 [1] of 4 nM.

For CN1Cc2ccccc2[C@H](c2ccccc2)N=C1OCc1ccc(NS(C)(=O)=O)cc1.O=C(O)/C=C/C(=O)O, the IC50 [2] was 900 nM, the ERP observations [3] was 20 and the ERP observations [4] was 18. It also gave an IC50 [8] greater than 30000 nM, an IC50 [5] of 6900 nM and an EC20 [1] of 4 nM. The ERP observations [6] was 18.

CN1Cc2ccccc2[C@@H](c2ccccc2)N=C1OCc1ccc(NS(C)(=O)=O)cc1.O=C(O)/C=C/C(=O)O showed an ERP [3] of 36 ms, an ERP [4] of 31 ms and an IC50 [8] of 126000 nM. It also gave an EC20 [1] of 1.5 nM, an ERP [6] of 40 ms and an IC50 [13] of 5200 nM.

CN1Cc2ccccc2[C@@H](c2ccc(Cl)cc2)N=C1OCc1ccc(NS(C)(=O)=O)cc1 showed an EC20 [1] of 2 nM.

CN1Cc2ccccc2C(c2ccc(Cl)cc2)N=C1CCc1ccc(NS(C)(=O)=O)cc1 (centres undefined) showed an EC20 [1] of 10 nM.

Work on CN1Cc2ccccc2C(c2ccc(Cl)c(Cl)c2)N=C1OCc1ccc(NS(C)(=O)=O)cc1 (centres undefined) yielded an EC20 [1] of 2 nM.

In the case of CN1Cc2ccccc2C(c2ccc(NS(C)(=O)=O)cc2)N=C1CCc1ccccc1 (centres undefined), the EC20 [1] is reported as 780 nM.

With CN1Cc2ccc(NS(C)(=O)=O)cc2C(c2ccccc2)N=C1CCc1ccccc1 (centres undefined) the EC20 [1] was 655 nM.

Compound CN1Cc2ccccc2[C@H](c2ccc(Cl)cc2)N=C1OCc1ccc(NS(C)(=O)=O)cc1 has an EC20 [1] of 4 nM.

CN1Cc2ccccc2C(c2ccccc2)N=C1CCc1ccccc1 (centres undefined) showed an EC20 [1] of 60 nM.

In the case of CN1Cc2ccccc2C(c2ccc(Cl)cc2)N=C1OCc1ccc(NS(C)(=O)=O)cc1 (centres undefined), the EC20 [1] is reported as 3 nM.

For CN1Cc2ccccc2[C@@H](c2ccc(F)cc2F)N=C1CCc1ccc(NS(C)(=O)=O)cc1.Cl, the IC50 [2] was 1100 nM, the ERP observations [3] was 33 and the ERP observations [4] was 22. The IC50 [8] was greater than 100000 nM, the IC50 [5] was 2500 nM and the EC20 [1] was 8 nM. It also gave an ERP observations [6] of 33.

Compound CN1Cc2ccccc2[C@H](c2ccc(F)cc2F)N=C1CCc1ccc(NS(C)(=O)=O)cc1.Cl has an IC50 [2] of 500 nM, an ERP observations [3] of 27 and an ERP observations [4] of 21. It also gave an IC50 [8] greater than 100000 nM, an IC50 [5] of 3600 nM and an EC20 [1] of 7 nM. The ERP observations [6] was 28.

CN1Cc2ccccc2C(c2ccc(NS(C)(=O)=O)cc2)N=C1OCc1ccc(NS(C)(=O)=O)cc1 (centres undefined) gave an EC20 [1] of 140 nM.

CN1Cc2ccccc2C(c2ccc(F)cc2F)N=C1CCc1ccc(NS(C)(=O)=O)cc1 (centres undefined) gave an EC20 [1] of 4 nM.

Compound CN1Cc2ccccc2C(c2ccccc2)N=C1OCc1ccc(NS(C)(=O)=O)cc1 (centres undefined) has an EC20 [1] of 6 nM.

In the case of CN1Cc2c(NS(C)(=O)=O)cccc2C(c2ccccc2)N=C1CCc1ccccc1 (centres undefined), the EC20 [7] is reported as “inactive”.
